This is an account of results in ChEMBL document CHEMBL5107938, “Synthesis and biological evaluation of selective phosphonate-bearing 1,2,3-triazole-linked sialyltransferase inhibitors” (RSC Med Chem, 2021).

In test [1] the target is T1, Beta-galactoside alpha-2,6-sialyltransferase 1 (Homo sapiens) (UniProt P15907).
T1 sequence (whole entry): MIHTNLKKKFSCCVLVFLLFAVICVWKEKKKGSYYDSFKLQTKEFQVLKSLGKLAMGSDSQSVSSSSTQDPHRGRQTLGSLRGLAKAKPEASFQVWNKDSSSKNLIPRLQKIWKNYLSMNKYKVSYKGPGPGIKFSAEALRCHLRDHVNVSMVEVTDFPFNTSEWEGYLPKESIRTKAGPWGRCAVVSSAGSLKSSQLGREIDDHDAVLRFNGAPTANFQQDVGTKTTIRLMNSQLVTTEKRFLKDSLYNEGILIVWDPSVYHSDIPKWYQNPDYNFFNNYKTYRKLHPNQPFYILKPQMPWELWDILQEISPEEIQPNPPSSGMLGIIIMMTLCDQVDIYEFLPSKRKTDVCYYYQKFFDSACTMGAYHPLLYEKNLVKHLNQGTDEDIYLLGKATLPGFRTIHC
Put plainly: Inhibition of recombinant human ST6Gal I at 10 uM incubated for 1 hrs in the presence of CMP-Neu5Ac as donor and LacNAc as acceptor by luminescence based CMP-Glo assay relative to control. In outline:
(§1)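 Human enzyme reaction with 1 mM acceptor and 100 μM CMP-Neu5Ac donor. Test agent at 10 or 100 μM, incubated for a single hour. CMP formed as by-product was converted in a luciferase reaction, and luminescence, linear with CMP concentration, was read. Percent inhibition was calculated against control.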

For test [2], the target named is T1, Beta-galactoside alpha-2,6-sialyltransferase 1 (Homo sapiens). Description: Ratio of Km for Substrate activity at recombinant human ST6Gal I to Ki for inhibition of recombinant human ST6Gal I at 10 uM incubated for 1 hrs in the presence of CMP-Neu5Ac as donor and LacNAc as acceptor. The essentials:
(§2)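 For hST6Gal I, the Km for CMP-Neu5Ac was determined with acceptor held at 1 mM. Ki was determined only for agents exceeding 50% inhibition at 10 μM in the screen (1 mM acceptor, 100 μM donor). Read-out was luciferase-coupled luminescence of released CMP after a single-hour incubation.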

For test [3], the target named is T2, CMP-N-acetylneuraminate-beta-galactosamide-alpha-2,3-sialyltransferase 1 (Homo sapiens) (UniProt Q11201).
T2 sequence (whole entry): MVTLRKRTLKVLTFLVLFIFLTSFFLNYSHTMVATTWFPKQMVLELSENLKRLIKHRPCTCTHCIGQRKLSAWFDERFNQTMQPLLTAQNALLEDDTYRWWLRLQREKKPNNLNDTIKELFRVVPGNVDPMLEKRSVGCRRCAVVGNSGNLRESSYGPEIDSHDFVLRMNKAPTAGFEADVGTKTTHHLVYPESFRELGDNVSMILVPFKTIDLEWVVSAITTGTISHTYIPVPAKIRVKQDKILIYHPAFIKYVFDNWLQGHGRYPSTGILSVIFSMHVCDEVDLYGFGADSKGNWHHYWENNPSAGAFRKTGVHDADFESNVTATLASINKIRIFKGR
Put plainly: Inhibition of recombinant human ST3Gal I at 100 uM incubated for 1 hrs in the presence of CMP-Neu5Ac as donor and Gal-beta1,3-GalNAc as acceptor by luminescence based CMP-Glo assay relative to control. The essentials: as §1

Test [4] addresses T3, Beta-galactoside alpha-2,6-sialyltransferase 1 (Homo sapiens, UniProt P15907).
T3 sequence (P15907 whole entry): T1 sequence (whole entry)
Description: Inhibition of recombinant human ST6Gal I incubated for 1 hrs in the presence of CMP-Neu5Ac as donor and LacNAc as acceptor by luminescence based CMP-Glo assay. The essentials:
as §2

Test [5] has as its target T1, Beta-galactoside alpha-2,6-sialyltransferase 1 (Homo sapiens). Description: Inhibition of recombinant human ST6Gal I at 100 uM incubated for 1 hrs in the presence of CMP-Neu5Ac as donor and LacNAc as acceptor by luminescence based CMP-Glo assay relative to control. The essentials:
as §1

On to `O=c1ccn([C@@H]2O[C@H](COCc3cn(C(c4cccc(Oc5ccccc5)c4)P(=O)(O)O)nn3)[C@@H](O)[C@H]2O)c(=O)[nH]1` (stereo in doubt; 13a-(l)) [listing 1 of 2 here], for which the inhibition (commonly the share of the control response that was lost under treatment) in test [1] is 26%; in test [3], 2%. Further, the Ratio in test [2] worked out at 0.7.
For `O=c1ccn([C@@H]2O[C@H](COCc3cn(C(c4cccc(OC(F)(F)C(F)F)c4)P(=O)(O)O)nn3)[C@@H](O)[C@H]2O)c(=O)[nH]1` (stereo in doubt; 13f-(l)) [listing 1 of 2 here], in that order: 78%, 39% and 11.
As for `O=c1ccn([C@@H]2O[C@H](COCc3cn(C(c4ccc(F)c(Oc5ccccc5)c4)P(=O)(O)O)nn3)[C@@H](O)[C@H]2O)c(=O)[nH]1` (stereo in doubt; 13c-(l)) [listing 1 of 2 here], the inhibition in test [1] stood at 59%; in test [3], 9%. The Ratio in test [2] came to 1.1.
For `O=c1ccn([C@@H]2O[C@H](COCc3cn(C(c4cccc(OC(F)(F)C(F)F)c4)P(=O)(O)O)nn3)[C@@H](O)[C@H]2O)c(=O)[nH]1` (stereo in doubt; 13f-(l)) [listing 2 of 2 here], in test [4], the Ki (commonly the dissociation constant of the complex between target and ligand, obtained from inhibition or displacement) is 3.4 µM.
Consider `O=c1ccn([C@@H]2O[C@H](COCc3cn(C(c4ccc(F)cc4)P(=O)(O)O)nn3)[C@@H](O)[C@H]2O)c(=O)[nH]1` (stereo in doubt; 13d-(l)), for which, in test [1], the inhibition amounted to 45%.
The same measure, in the same setting: the same measure for `O=c1ccn([C@@H]2O[C@H](COCc3cn(C(c4csc5ccccc45)P(=O)(O)O)nn3)[C@@H](O)[C@H]2O)c(=O)[nH]1` (stereo in doubt; 13g-(l)): 21%; for `O=c1ccn([C@@H]2O[C@H](COCc3cn(C(c4csc5ccccc45)P(=O)(O)O)nn3)[C@@H](O)[C@H]2O)c(=O)[nH]1` (stereo in doubt; 13g-(s)): 25%; for `O=c1ccn([C@@H]2O[C@H](COCc3cn(C(c4cccc(OC5CCCC5)c4)P(=O)(O)O)nn3)[C@@H](O)[C@H]2O)c(=O)[nH]1` (stereo in doubt; 13b-(l)): 10%.
Still for that read-out and setting: to `O=c1ccn([C@@H]2O[C@H](COCc3cn(C(c4cccc(OC5CCCC5)c4)P(=O)(O)O)nn3)[C@@H](O)[C@H]2O)c(=O)[nH]1` (single isomer, unassigned) belongs 41%.
As for `O=c1ccn([C@@H]2O[C@H](COCc3cn(C(c4cccc(OC(F)(F)C(F)F)c4)P(=O)(O)O)nn3)[C@@H](O)[C@H]2O)c(=O)[nH]1` (single isomer, unassigned) [listing 1 of 2 here], the inhibition was found to be 65% in test [1] and 49% in test [3]. In addition, the Ratio in test [2] was found to be 5.6.
For `O=c1ccn([C@@H]2O[C@H](COCc3cn(C(c4ccc(F)c(Oc5ccccc5)c4)P(=O)(O)O)nn3)[C@@H](O)[C@H]2O)c(=O)[nH]1` (stereo in doubt; 13c-(l)) [listing 2 of 2 here], in test [4], the Ki stood at 34 µM.
Turning to `O=c1ccn([C@@H]2O[C@H](Cn3cc(C(O)c4cccc(Oc5ccccc5)c4)nn3)[C@@H](O)[C@H]2O)c(=O)[nH]1` (some centres undefined), the inhibition in test [5] turned out to be 84%; in test [3], 43%.
For `O=c1ccn([C@@H]2O[C@H](COCc3cn(C(c4ccc(F)c(Oc5ccccc5)c4)P(=O)(O)O)nn3)[C@@H](O)[C@H]2O)c(=O)[nH]1` (stereo in doubt; 13c-(s)) [listing 1 of 2 here], the inhibition in test [1] is 57%; in test [3], 43%. In addition, the Ratio in test [2] was found to be 6.
As for `O=c1ccn([C@@H]2O[C@H](COCc3cn(C(c4cccc(C(F)(F)F)c4)P(=O)(O)O)nn3)[C@@H](O)[C@H]2O)c(=O)[nH]1` (single isomer, unassigned; form 2), the inhibition in test [1] was 39%.
With `O=c1ccn([C@@H]2O[C@H](COCc3cn(C(c4ccc(F)c(Oc5ccccc5)c4)P(=O)(O)O)nn3)[C@@H](O)[C@H]2O)c(=O)[nH]1` (stereo in doubt; 13c-(s)) [listing 2 of 2 here], in test [4], the Ki worked out at 6 µM.
As to `O=c1ccn([C@@H]2O[C@H](COCc3cn(C(c4ccc(F)cc4)P(=O)(O)O)nn3)[C@@H](O)[C@H]2O)c(=O)[nH]1` (single isomer, unassigned), the inhibition in test [1] stood at 44%.
The same measure, in the same setting: the same measure for `O=c1ccn([C@@H]2O[C@H](COCc3cn(C(c4cccc(C(F)(F)F)c4)P(=O)(O)O)nn3)[C@@H](O)[C@H]2O)c(=O)[nH]1` (single isomer, unassigned; form 1): 23%.
Take `O=c1ccn([C@@H]2O[C@H](COCc3cn(C(c4cccc(Oc5ccccc5)c4)P(=O)(O)O)nn3)[C@@H](O)[C@H]2O)c(=O)[nH]1` (stereo in doubt; 13a-(s)) [listing 1 of 2 here]: the Ki in test [4] is 40 µM.
For `O=c1ccn([C@@H]2O[C@H](COCc3cn(C(c4cccc(Oc5ccccc5)c4)P(=O)(O)O)nn3)[C@@H](O)[C@H]2O)c(=O)[nH]1` (stereo in doubt; 13a-(l)) [listing 2 of 2 here], the inhibition constant Ki in test [4] stood at 50 µM.
Still for that read-out and setting: to `O=c1ccn([C@@H]2O[C@H](COCc3cn(C(c4cccc(OC(F)(F)C(F)F)c4)P(=O)(O)O)nn3)[C@@H](O)[C@H]2O)c(=O)[nH]1` (single isomer, unassigned) [listing 2 of 2 here] belongs 6.7 µM.
With `O=c1ccn([C@@H]2O[C@H](COCc3cn(C(c4cccc(Oc5ccccc5)c4)P(=O)(O)O)nn3)[C@@H](O)[C@H]2O)c(=O)[nH]1` (stereo in doubt; 13a-(s)) [listing 2 of 2 here], the results for the inhibition in test [1] and in test [3] were 62% and 28%, respectively. Also, the Ratio in test [2] came to 1.
